Results pooled from the literature.
Target: Serine/threonine-protein kinase TAO1 (TAOK1, Homo sapiens, UniProt Q7L7X3)
Sequence (Q7L7X3 1-1001, as in one of the studies): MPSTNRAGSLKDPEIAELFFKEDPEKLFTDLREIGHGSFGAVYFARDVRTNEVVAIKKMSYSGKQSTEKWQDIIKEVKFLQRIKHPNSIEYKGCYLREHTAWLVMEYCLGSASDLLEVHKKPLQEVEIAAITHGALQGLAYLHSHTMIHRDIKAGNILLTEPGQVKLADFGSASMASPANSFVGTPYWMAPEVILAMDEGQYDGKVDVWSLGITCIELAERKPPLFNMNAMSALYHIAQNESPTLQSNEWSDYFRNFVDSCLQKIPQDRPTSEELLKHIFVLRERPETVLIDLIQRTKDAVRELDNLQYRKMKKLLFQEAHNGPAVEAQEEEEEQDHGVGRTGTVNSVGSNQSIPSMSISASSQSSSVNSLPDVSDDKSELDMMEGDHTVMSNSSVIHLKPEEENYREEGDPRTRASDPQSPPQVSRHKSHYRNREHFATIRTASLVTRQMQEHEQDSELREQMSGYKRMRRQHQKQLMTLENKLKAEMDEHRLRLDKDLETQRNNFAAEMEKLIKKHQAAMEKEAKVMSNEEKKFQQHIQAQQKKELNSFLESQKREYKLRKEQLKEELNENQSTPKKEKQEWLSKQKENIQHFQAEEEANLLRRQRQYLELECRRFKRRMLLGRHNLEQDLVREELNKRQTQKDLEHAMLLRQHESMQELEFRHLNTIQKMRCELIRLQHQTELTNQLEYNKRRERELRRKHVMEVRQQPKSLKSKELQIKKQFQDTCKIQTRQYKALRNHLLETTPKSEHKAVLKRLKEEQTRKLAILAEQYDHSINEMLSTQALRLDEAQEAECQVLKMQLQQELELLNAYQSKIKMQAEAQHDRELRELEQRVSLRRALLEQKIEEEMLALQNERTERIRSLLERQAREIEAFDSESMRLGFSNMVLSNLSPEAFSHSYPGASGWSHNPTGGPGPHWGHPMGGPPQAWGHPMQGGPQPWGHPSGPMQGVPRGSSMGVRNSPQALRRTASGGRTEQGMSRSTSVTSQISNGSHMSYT

COc1ncc2cc3ccccc3nc2c1C#N — remaining binding (cell-free assay; competition with immobilised ligand; 5 µM): 100%
c1cncc(-c2cccc(Nc3nccc(NC4CCCCC4)n3)c2)c1 — remaining binding (binding; competition with immobilised ligand; 10 µM): 97%
O=C(c1ccc(Nc2nccc(-c3cc4ccccc4s3)n2)cc1)N1CCC(N2CCCC2)CC1 — remaining binding (binding; competition with immobilised ligand; 1 µM): 82%
O=C(O)[C@@H]1[C@@H](Cn2nnc3ccccc3c2=O)CC[C@H]1C(=O)c1ccc(OCCC2CCOCC2)cc1 — remaining binding (cell-free assay; competition with immobilised ligand; 1 µM): 100%
O=C(NCCCN1CCOCC1)c1ccc(Nc2ncc(Cl)c(-c3ccc(Cl)s3)n2)cc1 — remaining binding (binding; competition with immobilised ligand; 1 µM): 43%
CN([C@@H]1CCc2c(CC(=O)O)c3ccccc3n2C1)S(=O)(=O)c1ccc(F)cc1 — remaining binding (cell-free assay; competition with immobilised ligand; 1 µM): 93%
CNC(=O)c1ccccc1Nc1cc(Nc2ccc(N3CCOCC3)cc2OC)ncc1C(F)(F)F — remaining binding (binding; competition with immobilised ligand; 1 µM): < 10%
CC1=C(C#N)[C@@H](c2ccc3[nH]nc(C)c3c2)C(C#N)=C(c2ccc(Cl)cc2)N1 — remaining binding (cell-free assay; competition with immobilised ligand; 1 µM): 100%
c1cnn2ncc(-c3ccnc(N4CCC45COC5)n3)c2c1 — remaining binding (binding; 1 µM): 58%
O=C1CCc2cc(Nc3cc(OC4CCOCC4)c([N+](=O)[O-])cc3Cl)ccc2N1 — remaining binding (cell-free assay; competition with immobilised ligand; 1 µM): 81%
C[C@H]1CCN(c2nccc(-c3cnn4ncccc34)n2)C1 — remaining binding (binding; 1 µM): 78%
CC(=O)Nc1c(C(C)=O)c(=O)n(C)c2nc(-c3ccc(Cl)cc3Cl)c(-c3ccc(Cl)cc3)cc12 — remaining binding (cell-free assay; competition with immobilised ligand; 1 µM): 89%
C[C@@H](c1ccc(-n2cnc3c(N)ncnc32)cc1)N1CCc2nn(C)c(Cc3ccccc3)c2C1=O — remaining binding (binding; competition with immobilised ligand; 0.1 µM): 90%
CN(c1nccc(-c2cnn3ncccc23)n1)C1CC1 — remaining binding (binding; 1 µM): 100%
CCN1CCN(Cc2ccc(C(=O)Nc3ccc(C)c(Oc4ccc5c(c4)CC(=O)N5)c3)cc2C(F)(F)F)CC1 — remaining binding (binding; competition with immobilised ligand; 1 µM): 100%
CNC(=O)[C@@H]1CC[C@@H](n2c(-c3ccc4cnccc4c3)nc3ccc(C(=O)NCc4cccc(C(N)=O)c4)cc32)C1 — remaining binding (binding; competition with immobilised ligand; 1 µM): 100%
O=C(Nc1c[nH]nc1C(=O)NC1CCNCC1)c1cc(F)cc(F)c1 — remaining binding (binding; competition with immobilised ligand; 1 µM): 80%
Cc1cnn2ncc(-c3ccnc(N(C)C)n3)c2c1 — remaining binding (binding; 1 µM): 92%
CCC(=N\O)/C(C)=C/c1ccc(F)cc1 — remaining binding (cell-free assay; competition with immobilised ligand; 1 µM): 100%
N[C@H]1CCN(c2nccc(-c3cnn4ncccc34)n2)C1 — remaining binding (binding; 1 µM): 87%
O=C(c1ccc(Nc2ncc(Cl)c(-c3ccc(Cl)s3)n2)cc1)N1CCC(N2CCCC2)CC1 — remaining binding (binding; competition with immobilised ligand; 1 µM): 47%
COc1ccnn2ncc(-c3ccnc(N(C)C)n3)c12 — remaining binding (binding; 1 µM): 81%
Nc1ncc2c(n1)-c1c([nH]c3ccc(C#CC4CC4)cc13)CCCC2 — remaining binding (binding; competition with immobilised ligand; 1 µM): 97%
